Data: article PMC7004521 (Cancer Science, 2019)

Assay: Adverse events suspected to be study drug related, phase 1 study
Format: in vivo, human
Conditions: drug-related
Procedure, shortened: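 Adult patients with advanced solid tumours and confirmed MET dysregulation took oral capsules twice daily from 100 up to 600 mg in escalation, or 400 mg bid tablets, in 28-day cycles. Expansion was 600 mg bid capsules, with a switch to 400 mg bid tablets allowed. Patients were included if they had ≥1 dose and ≥1 valid post-baseline safety assessment. Events were graded by CTCAE v4.0.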

SMILES: CNC(=O)c1ccc(-c2cnc3ncc(Cc4ccc5ncccc5c4)n3n2)cc1F [capmatinib]
- Hypoalbuminemia, grade 3/4 (escalation 600 mg bid n=8): 0 n (%)
- Hypophagia, all grades (escalation 600 mg bid n=8): 0 n (%)
- Hypophagia, grade 3/4 (escalation 600 mg bid n=8): 0 n (%)
- Lipase increased, all grades (escalation 600 mg bid n=8): 0 n (%)
- Lipase increased, grade 3/4 (escalation 600 mg bid n=8): 0 n (%)
- Maculo‐papular rash, all grades (escalation 600 mg bid n=8): 0 n (%)
- Maculo‐papular rash, grade 3/4 (escalation 600 mg bid n=8): 0 n (%)
- Myalgia, all grades (escalation 600 mg bid n=8): 0 n (%)
- Myalgia, grade 3/4 (escalation 600 mg bid n=8): 0 n (%)
- Nausea, all grades (escalation 600 mg bid n=8): 3 (38) n (%)
- Nausea, grade 3/4 (escalation 600 mg bid n=8): 0 n (%)
- Odynophagia, all grades (escalation 600 mg bid n=8): 0 n (%)
- Odynophagia, grade 3/4 (escalation 600 mg bid n=8): 0 n (%)
- Peripheral edema, all grades (escalation 600 mg bid n=8): 1 (13) n (%)
- Peripheral edema, grade 3/4 (escalation 600 mg bid n=8): 0 n (%)
- Pyrexia, all grades (escalation 600 mg bid n=8): 0 n (%)
- Pyrexia, grade 3/4 (escalation 600 mg bid n=8): 0 n (%)
- Stomatitis, all grades (escalation 600 mg bid n=8): 1 (13) n (%)
- Stomatitis, grade 3/4 (escalation 600 mg bid n=8): 0 n (%)
- Thrombocytopenia, all grades (escalation 600 mg bid n=8): 0 n (%)
- Thrombocytopenia, grade 3/4 (escalation 600 mg bid n=8): 0 n (%)
- Total protein decreased, all grades (escalation 600 mg bid n=8): 1 (13) n (%)
- Total protein decreased, grade 3/4 (escalation 600 mg bid n=8): 0 n (%)
- Upper abdominal pain, all grades (escalation 600 mg bid n=8): 0 n (%)
- Upper abdominal pain, grade 3/4 (escalation 600 mg bid n=8): 0 n (%)
- Vomiting, all grades (escalation 600 mg bid n=8): 3 (38) n (%)
- Vomiting, grade 3/4 (escalation 600 mg bid n=8): 0 n (%)
- ALT increased, all grades (escalation 100-350 mg bid n=16): 0 n (%)
- ALT increased, grade 3/4 (escalation 100-350 mg bid n=16): 0 n (%)
- AST increased, all grades (escalation 100-350 mg bid n=16): 1 (6) n (%)
- Amylase increased, all grades (escalation 100-350 mg bid n=16): 2 (13) n (%)
- Amylase increased, grade 3/4 (escalation 100-350 mg bid n=16): 1 (6) n (%)
- Asthenia, all grades (escalation 100-350 mg bid n=16): 4 (25) n (%)
- Asthenia, grade 3/4 (escalation 100-350 mg bid n=16): 0 n (%)
- Blood bilirubin increased, all grades (escalation 100-350 mg bid n=16): 3 (19) n (%)
- Blood bilirubin increased, grade 3/4 (escalation 100-350 mg bid n=16): 1 (6) n (%)
- Blood creatinine increased, all grades (escalation 100-350 mg bid n=16): 2 (13) n (%)
- Blood creatinine increased, grade 3/4 (escalation 100-350 mg bid n=16): 0 n (%)
- Constipation, all grades (escalation 100-350 mg bid n=16): 2 (13) n (%)
- Constipation, grade 3/4 (escalation 100-350 mg bid n=16): 0 n (%)
- Decreased appetite, all grades (escalation 100-350 mg bid n=16): 5 (31) n (%)
- Decreased appetite, grade 3/4 (escalation 100-350 mg bid n=16): 1 (6) n (%)
- Diarrhea, all grades (escalation 100-350 mg bid n=16): 2 (13) n (%)
- Diarrhea, grade 3/4 (escalation 100-350 mg bid n=16): 0 n (%)
- Dizziness, all grades (escalation 100-350 mg bid n=16): 0 n (%)
- Dizziness, grade 3/4 (escalation 100-350 mg bid n=16): 0 n (%)
- Dyspepsia, all grades (escalation 100-350 mg bid n=16): 0 n (%)
- Dyspepsia, grade 3/4 (escalation 100-350 mg bid n=16): 0 n (%)
- Fatigue, all grades (escalation 100-350 mg bid n=16): 3 (19) n (%)
- Fatigue, grade 3/4 (escalation 100-350 mg bid n=16): 2 (13) n (%)
- Headache, all grades (escalation 100-350 mg bid n=16): 1 (6) n (%)
- Headache, grade 3/4 (escalation 100-350 mg bid n=16): 0 n (%)
- Hypoalbuminemia, all grades (escalation 100-350 mg bid n=16): 3 (19) n (%)
- Hypoalbuminemia, grade 3/4 (escalation 100-350 mg bid n=16): 1 (6) n (%)
- Hypophagia, all grades (escalation 100-350 mg bid n=16): 2 (13) n (%)
- Hypophagia, grade 3/4 (escalation 100-350 mg bid n=16): 2 (13) n (%)
- Lipase increased, all grades (escalation 100-350 mg bid n=16): 1 (6) n (%)
- Lipase increased, grade 3/4 (escalation 100-350 mg bid n=16): 1 (6) n (%)
- Maculo‐papular rash, all grades (escalation 100-350 mg bid n=16): 0 n (%)
- Maculo‐papular rash, grade 3/4 (escalation 100-350 mg bid n=16): 0 n (%)
- Myalgia, all grades (escalation 100-350 mg bid n=16): 2 (13) n (%)
- Myalgia, grade 3/4 (escalation 100-350 mg bid n=16): 0 n (%)
- Nausea, all grades (escalation 100-350 mg bid n=16): 3 (19) n (%)
- Nausea, grade 3/4 (escalation 100-350 mg bid n=16): 0 n (%)
- Odynophagia, all grades (escalation 100-350 mg bid n=16): 1 (6) n (%)
- Odynophagia, grade 3/4 (escalation 100-350 mg bid n=16): 0 n (%)
- Peripheral edema, all grades (escalation 100-350 mg bid n=16): 3 (19) n (%)
- Peripheral edema, grade 3/4 (escalation 100-350 mg bid n=16): 1 (6) n (%)
- Pyrexia, all grades (escalation 100-350 mg bid n=16): 1 (6) n (%)
- Pyrexia, grade 3/4 (escalation 100-350 mg bid n=16): 0 n (%)
- Stomatitis, all grades (escalation 100-350 mg bid n=16): 0 n (%)
- Stomatitis, grade 3/4 (escalation 100-350 mg bid n=16): 0 n (%)
- Thrombocytopenia, all grades (escalation 100-350 mg bid n=16): 1 (6) n (%)
- Thrombocytopenia, grade 3/4 (escalation 100-350 mg bid n=16): 0 n (%)
- Total protein decreased, all grades (escalation 100-350 mg bid n=16): 1 (6) n (%)
- Total protein decreased, grade 3/4 (escalation 100-350 mg bid n=16): 0 n (%)
- Upper abdominal pain, all grades (escalation 100-350 mg bid n=16): 1 (6) n (%)
- Upper abdominal pain, grade 3/4 (escalation 100-350 mg bid n=16): 0 n (%)
- Vomiting, all grades (escalation 100-350 mg bid n=16): 4 (25) n (%)
- Vomiting, grade 3/4 (escalation 100-350 mg bid n=16): 0 n (%)
- ALT increased, all grades (expansion RP2D HCC n=11): 0 n (%)
- ALT increased, grade 3/4 (expansion RP2D HCC n=11): 0 n (%)
- AST increased, all grades (expansion RP2D HCC n=11): 1 (9) n (%)
- AST increased, grade 3/4 (expansion RP2D HCC n=11): 1 (9) n (%)
- Amylase increased, all grades (expansion RP2D HCC n=11): 0 n (%)
- Amylase increased, grade 3/4 (expansion RP2D HCC n=11): 0 n (%)
- Asthenia, all grades (expansion RP2D HCC n=11): 1 (9) n (%)
- Asthenia, grade 3/4 (expansion RP2D HCC n=11): 0 n (%)
- Blood bilirubin increased, all grades (expansion RP2D HCC n=11): 0 n (%)
- Blood bilirubin increased, grade 3/4 (expansion RP2D HCC n=11): 0 n (%)
- Blood creatinine increased, all grades (expansion RP2D HCC n=11): 1 (9) n (%)
- Blood creatinine increased, grade 3/4 (expansion RP2D HCC n=11): 1 (9) n (%)
- Constipation, all grades (expansion RP2D HCC n=11): 0 n (%)
- Constipation, grade 3/4 (expansion RP2D HCC n=11): 0 n (%)
- Decreased appetite, all grades (expansion RP2D HCC n=11): 2 (18) n (%)
- Decreased appetite, grade 3/4 (expansion RP2D HCC n=11): 0 n (%)
- Diarrhea, all grades (expansion RP2D HCC n=11): 4 (36) n (%)
- Diarrhea, grade 3/4 (expansion RP2D HCC n=11): 0 n (%)
- Dizziness, all grades (expansion RP2D HCC n=11): 1 (9) n (%)
- Dizziness, grade 3/4 (expansion RP2D HCC n=11): 0 n (%)
- Dyspepsia, all grades (expansion RP2D HCC n=11): 0 n (%)
- Dyspepsia, grade 3/4 (expansion RP2D HCC n=11): 0 n (%)
- Fatigue, all grades (expansion RP2D HCC n=11): 3 (27) n (%)
- Fatigue, grade 3/4 (expansion RP2D HCC n=11): 0 n (%)
- Headache, all grades (expansion RP2D HCC n=11): 0 n (%)
- Headache, grade 3/4 (expansion RP2D HCC n=11): 0 n (%)
- Hypoalbuminemia, all grades (expansion RP2D HCC n=11): 0 n (%)
- Hypoalbuminemia, grade 3/4 (expansion RP2D HCC n=11): 0 n (%)
- Lipase increased, all grades (expansion RP2D HCC n=11): 2 (18) n (%)
- Lipase increased, grade 3/4 (expansion RP2D HCC n=11): 2 (18) n (%)
- Localized edema, all grades (expansion RP2D HCC n=11): 0 n (%)
- Localized edema, grade 3/4 (expansion RP2D HCC n=11): 0 n (%)
- Maculo‐papular rash, all grades (expansion RP2D HCC n=11): 0 n (%)
- Maculo‐papular rash, grade 3/4 (expansion RP2D HCC n=11): 0 n (%)
- Myalgia, all grades (expansion RP2D HCC n=11): 0 n (%)
- Myalgia, grade 3/4 (expansion RP2D HCC n=11): 0 n (%)
- Nausea, all grades (expansion RP2D HCC n=11): 5 (46) n (%)
- Nausea, grade 3/4 (expansion RP2D HCC n=11): 1 (9) n (%)
- Odynophagia, all grades (expansion RP2D HCC n=11): 0 n (%)
- Odynophagia, grade 3/4 (expansion RP2D HCC n=11): 0 n (%)
